Reference: the M2OR odorant receptor database
Residue numbers refer to the chain shown, from its start.

Columns and labels:
Settings in all cases: stereoisomer not certain
[1] = target: T1, OR1L3 (Homo sapiens) (UniProt Q8NH93)
T1 sequence (whole entry): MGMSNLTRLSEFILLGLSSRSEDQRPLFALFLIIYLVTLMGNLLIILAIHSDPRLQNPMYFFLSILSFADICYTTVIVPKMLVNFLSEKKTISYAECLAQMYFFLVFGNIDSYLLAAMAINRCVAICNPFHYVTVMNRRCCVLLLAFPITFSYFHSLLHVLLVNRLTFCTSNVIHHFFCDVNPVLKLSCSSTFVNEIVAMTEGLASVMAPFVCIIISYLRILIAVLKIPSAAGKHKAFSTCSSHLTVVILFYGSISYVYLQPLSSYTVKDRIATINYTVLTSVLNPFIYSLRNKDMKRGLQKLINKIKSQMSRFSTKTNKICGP
Summary of the method: (§1)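 Whether a receptor–molecule pair is responsive (active) rests on the original authors' judgment that its measured signal was statistically different from baseline. Pairs without that judgment are non-responsive (inactive). Sources used varied assay methods, commonly transient luciferase assays in mammalian cell lines.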

[2] = target: T2, OR1L4 (Homo sapiens) (UniProt Q8NGR5)
T2 sequence (whole entry): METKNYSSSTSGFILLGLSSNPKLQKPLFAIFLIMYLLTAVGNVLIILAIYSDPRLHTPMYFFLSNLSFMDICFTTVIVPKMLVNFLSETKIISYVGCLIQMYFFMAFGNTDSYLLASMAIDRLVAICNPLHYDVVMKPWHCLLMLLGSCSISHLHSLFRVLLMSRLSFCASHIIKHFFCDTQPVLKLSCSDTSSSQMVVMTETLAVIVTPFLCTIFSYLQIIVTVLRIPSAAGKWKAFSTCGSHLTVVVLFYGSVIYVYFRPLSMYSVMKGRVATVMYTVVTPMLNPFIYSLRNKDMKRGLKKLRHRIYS
Summary of the method: as §1

[3] = tested on: T3, OR1L4
T3 sequence (whole entry): T2 sequence (whole entry) with G234R
Summary of the method: as §1

[4] = tested on: T4, OR1L6
T4 sequence (whole entry): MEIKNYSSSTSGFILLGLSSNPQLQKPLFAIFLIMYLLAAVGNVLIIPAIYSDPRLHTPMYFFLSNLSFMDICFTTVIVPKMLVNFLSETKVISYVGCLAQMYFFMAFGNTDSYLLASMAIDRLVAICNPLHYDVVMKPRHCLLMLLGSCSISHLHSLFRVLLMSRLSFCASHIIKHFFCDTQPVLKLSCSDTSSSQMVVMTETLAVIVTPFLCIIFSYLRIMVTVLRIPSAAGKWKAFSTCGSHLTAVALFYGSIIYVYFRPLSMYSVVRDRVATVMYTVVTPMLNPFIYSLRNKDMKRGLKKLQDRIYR
Summary of the method: as §1

[5] = target: T5, OR1L8 (Homo sapiens) (UniProt Q8NGR8)
T5 sequence (whole entry): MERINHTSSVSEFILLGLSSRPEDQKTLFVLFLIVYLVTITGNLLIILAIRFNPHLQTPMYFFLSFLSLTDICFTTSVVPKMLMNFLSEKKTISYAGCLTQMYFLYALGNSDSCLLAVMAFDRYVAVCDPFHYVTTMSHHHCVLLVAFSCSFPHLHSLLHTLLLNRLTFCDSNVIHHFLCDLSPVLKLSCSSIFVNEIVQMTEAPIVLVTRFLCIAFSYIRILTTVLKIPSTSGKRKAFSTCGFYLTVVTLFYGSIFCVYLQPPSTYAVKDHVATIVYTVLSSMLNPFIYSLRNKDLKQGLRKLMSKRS
Summary of the method: as §1

[6] = tested on: T6, OR1L8 T27P R211P
T6 sequence (whole entry): T5 sequence (whole entry) with T27P, R211P
Summary of the method: as §1

[7] = target: T7, OR1M1 (Homo sapiens) (UniProt Q8NGA1)
T7 sequence (whole entry): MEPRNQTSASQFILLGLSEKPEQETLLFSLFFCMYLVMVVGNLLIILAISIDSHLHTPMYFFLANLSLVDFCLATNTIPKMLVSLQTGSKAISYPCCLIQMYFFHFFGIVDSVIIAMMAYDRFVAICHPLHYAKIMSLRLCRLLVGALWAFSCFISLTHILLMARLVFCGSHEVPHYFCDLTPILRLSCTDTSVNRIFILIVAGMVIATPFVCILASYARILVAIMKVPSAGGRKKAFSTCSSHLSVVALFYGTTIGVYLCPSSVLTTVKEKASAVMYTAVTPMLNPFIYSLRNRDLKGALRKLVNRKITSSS
Summary of the method: as §1

[8] = target: T8, OR1N1 (Homo sapiens) (UniProt Q8NGS0)
T8 sequence (whole entry): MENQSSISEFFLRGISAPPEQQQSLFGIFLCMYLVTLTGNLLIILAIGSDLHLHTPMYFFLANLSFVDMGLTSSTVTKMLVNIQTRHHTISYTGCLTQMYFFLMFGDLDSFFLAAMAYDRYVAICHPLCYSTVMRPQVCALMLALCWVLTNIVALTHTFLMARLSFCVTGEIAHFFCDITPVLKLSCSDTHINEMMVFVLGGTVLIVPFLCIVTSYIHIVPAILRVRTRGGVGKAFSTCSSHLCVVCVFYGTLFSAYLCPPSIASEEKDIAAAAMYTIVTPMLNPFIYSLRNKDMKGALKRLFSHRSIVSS
Summary of the method: as §1

[9] = tested on: T9, OR1N2 W37R
T9 sequence (whole entry): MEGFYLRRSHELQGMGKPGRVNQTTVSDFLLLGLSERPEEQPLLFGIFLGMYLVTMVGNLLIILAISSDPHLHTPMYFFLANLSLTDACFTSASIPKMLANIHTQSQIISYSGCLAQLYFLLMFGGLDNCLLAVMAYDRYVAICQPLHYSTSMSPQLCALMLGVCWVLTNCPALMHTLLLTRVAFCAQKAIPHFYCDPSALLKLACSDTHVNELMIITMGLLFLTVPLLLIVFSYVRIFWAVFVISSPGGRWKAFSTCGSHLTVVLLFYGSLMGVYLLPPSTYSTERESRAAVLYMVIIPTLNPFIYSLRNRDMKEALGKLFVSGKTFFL
Summary of the method: as §1

[10] = tested on: T10, OR1N2
T10 sequence (whole entry): T9 sequence (whole entry) with R37W
Summary of the method: as §1

[11] = target: T11, OR1Q1 (Homo sapiens) (UniProt Q15612)
T11 sequence (whole entry): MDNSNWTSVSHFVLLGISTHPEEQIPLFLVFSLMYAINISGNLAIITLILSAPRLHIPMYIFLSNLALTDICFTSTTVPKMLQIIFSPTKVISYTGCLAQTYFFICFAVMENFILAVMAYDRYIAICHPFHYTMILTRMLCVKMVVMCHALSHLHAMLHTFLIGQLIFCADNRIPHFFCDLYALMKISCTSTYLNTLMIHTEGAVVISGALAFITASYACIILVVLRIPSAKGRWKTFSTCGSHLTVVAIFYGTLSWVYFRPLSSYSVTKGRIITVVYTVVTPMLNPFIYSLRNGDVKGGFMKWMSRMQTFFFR
Summary of the method: as §1

[12] = tested on: T12, OR1Q1
T12 sequence (whole entry): T11 sequence (whole entry) with Q24R, I163M
Summary of the method: as §1

[13] = target: T13, OR1S1 (Homo sapiens) (UniProt Q8NH92)
T13 sequence (whole entry): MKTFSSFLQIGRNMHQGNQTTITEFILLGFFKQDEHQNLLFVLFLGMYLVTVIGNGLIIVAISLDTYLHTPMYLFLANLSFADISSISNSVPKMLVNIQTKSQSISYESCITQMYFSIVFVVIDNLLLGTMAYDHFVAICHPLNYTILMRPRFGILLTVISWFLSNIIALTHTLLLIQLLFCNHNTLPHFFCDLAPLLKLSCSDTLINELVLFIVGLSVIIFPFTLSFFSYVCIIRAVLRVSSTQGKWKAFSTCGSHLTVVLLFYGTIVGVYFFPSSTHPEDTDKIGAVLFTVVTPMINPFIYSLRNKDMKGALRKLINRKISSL
Summary of the method: as §1

[14] = target: T14, OR1S2 (Homo sapiens) (UniProt Q8NGQ3)
T14 sequence (whole entry): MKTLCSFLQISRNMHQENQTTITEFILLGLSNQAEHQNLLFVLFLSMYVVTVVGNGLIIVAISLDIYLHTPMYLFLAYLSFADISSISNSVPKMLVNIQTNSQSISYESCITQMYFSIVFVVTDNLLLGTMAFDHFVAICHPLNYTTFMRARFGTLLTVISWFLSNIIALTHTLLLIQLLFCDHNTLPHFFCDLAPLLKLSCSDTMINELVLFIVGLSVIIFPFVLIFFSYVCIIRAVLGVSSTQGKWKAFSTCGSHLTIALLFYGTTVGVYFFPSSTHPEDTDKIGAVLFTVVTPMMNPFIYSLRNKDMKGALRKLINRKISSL
Summary of the method: as §1

[15] = tested on: T15, OR1S2 E17G
T15 sequence (whole entry): T14 sequence (whole entry) with E17G
Summary of the method: as §1

[16] = tested on: T16, OR1S2 V225T G240R
T16 sequence (whole entry): T14 sequence (whole entry) with V225T, G240R
Summary of the method: as §1

[17] = target: T17, OR2A1 (Homo sapiens) (UniProt Q8NGT9)
T17 sequence (whole entry): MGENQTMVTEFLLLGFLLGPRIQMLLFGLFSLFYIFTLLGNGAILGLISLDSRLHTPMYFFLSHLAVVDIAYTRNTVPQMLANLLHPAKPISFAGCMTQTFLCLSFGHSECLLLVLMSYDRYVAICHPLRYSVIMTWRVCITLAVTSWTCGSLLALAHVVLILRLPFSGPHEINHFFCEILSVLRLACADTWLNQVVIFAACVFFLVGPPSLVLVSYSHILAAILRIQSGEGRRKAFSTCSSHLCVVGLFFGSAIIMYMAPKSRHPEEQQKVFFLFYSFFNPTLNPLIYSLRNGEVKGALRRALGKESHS
Summary of the method: as §1

[18] = tested on: T18, OR2A1 S168C
T18 sequence (whole entry): T17 sequence (whole entry) with S168C
Summary of the method: as §1

[19] = target: T19, OR1L6 (Homo sapiens) (UniProt Q8NGR2)
T19 sequence (whole entry): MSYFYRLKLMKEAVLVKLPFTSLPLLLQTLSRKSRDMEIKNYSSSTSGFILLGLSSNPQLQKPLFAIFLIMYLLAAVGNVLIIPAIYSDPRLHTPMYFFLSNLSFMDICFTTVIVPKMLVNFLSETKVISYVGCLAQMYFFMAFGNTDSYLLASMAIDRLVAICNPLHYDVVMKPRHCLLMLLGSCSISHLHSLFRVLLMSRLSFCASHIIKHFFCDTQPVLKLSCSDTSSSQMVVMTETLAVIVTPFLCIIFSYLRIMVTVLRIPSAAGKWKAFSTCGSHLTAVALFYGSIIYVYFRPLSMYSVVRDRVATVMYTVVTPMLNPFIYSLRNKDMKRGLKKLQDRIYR
Summary of the method: as §1

[20] = target: OR1P1 (Homo sapiens) (UniProt Q8NH06)
Summary of the method: as §1

Measured: odorant receptor agonist call;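 further: active if original authors judged signal statistically different from baseline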

Sequence of OR1P1 (Homo sapiens) (Q8NH06 whole entry K185A): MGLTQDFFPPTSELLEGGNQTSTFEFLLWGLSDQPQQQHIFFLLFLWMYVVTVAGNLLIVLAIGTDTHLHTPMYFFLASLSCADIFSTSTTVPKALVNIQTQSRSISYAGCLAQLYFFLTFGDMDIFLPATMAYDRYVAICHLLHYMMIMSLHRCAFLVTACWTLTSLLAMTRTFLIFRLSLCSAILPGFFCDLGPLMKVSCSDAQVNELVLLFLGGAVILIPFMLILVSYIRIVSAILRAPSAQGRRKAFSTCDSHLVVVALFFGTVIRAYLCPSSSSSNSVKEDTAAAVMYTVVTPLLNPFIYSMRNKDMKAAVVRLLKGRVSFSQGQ

CC1=C(O)C(=O)C(C)O1 (stereo not drawn)
not listed: [19] | [20]
inactive: all other assays above

CCC1OC(=O)C(O)=C1C (stereo not drawn)
not listed: [19] | [20]
inactive: all other assays above

CC(CO)CS (stereo not drawn)
inactive: [1] | [2] | [19] | [5] | [7] | [8] | [10] | [11] | [13] | [14] | [17]

O=C([O-])CCCCCCCC(=O)[O-].[H+].[H+]
inactive: [8]

C=C1CCC2CC1C2(C)C (stereo not drawn)
inactive: [17]

CCCCCCCCCCCCCCCCCC(=O)OCC
inactive: [17]

CCC1OC(C)=C(O)C1=O (stereo not drawn)
not listed: [19] | [20]
inactive: all other assays above

CC(C)=CCCC(C)=CCCC(C)=CCO
inactive: [17]

CCC(S)C(C)CO (stereo not drawn)
inactive: [1] | [2] | [19] | [5] | [7] | [8] | [10] | [11] | [13] | [14] | [17]

CC1CCCCCCCCCCCCC(=O)C1 (stereo not drawn)
not listed: [3] | [4] | [6] | [9] | [12] | [15] | [16] | [18]
inactive: all other assays above

CCC(=O)O
inactive: [17]

CCCCC(S)C(C)CO (stereo not drawn)
inactive: [1] | [2] | [19] | [5] | [7] | [8] | [10] | [11] | [13] | [14] | [17]

CC(C)=CCCC(C)=CCO
inactive: [1] | [17]

CCCCCC(S)C(C)CO (stereo not drawn)
inactive: [1] | [2] | [19] | [5] | [7] | [8] | [10] | [11] | [13] | [14] | [17]

CCCCCCCC(=O)[O-].[H+]
inactive: [17]

CCCCCCCC(=O)OCC
inactive: [17]

CCCCCCCCCCCCCCCC(=O)OCC
inactive: [17]

CCCC(S)CCOC(C)=O (stereo not drawn)
not listed: [19] | [20]
inactive: all other assays above
